The test system of test [1] is coexpressed Kv7.2 and Kv7.3. Particulars: cited from earlier work.
In test [2] the test system is concatemeric Kv7.2/Kv7.3 dimer. As to conditions: ref Hadley et al., 2003; cited from earlier work.
For test [3], the system named is concatenated Kv7.2-7.3 channels. Description: DiC8-PI. Format: cell-based. As to conditions: n = 9-21. In short, it runs like this: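 HM1-CHO cells were transiently transfected with concatenated Kv7.2-7.3 cDNA plus an EGFP plasmid using Lipofectamine 2000. Inside-out patches at 0 mV and 22°C, in 165 mM KCl/HEPES/EGTA bath, pH 7.2, with 0.1 µM ATPγS. Stepwise PI(4,5)P2 analog, 0.1–300 µM, by fast perfusion. Popen was taken over the last 20 s and corrected for channel number. n = 9–21 patches per concentration.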

For test [4], the target named is heteromeric Kv7.2/Kv7.3(EEE) channels (Homo sapiens, UniProt O43525+O43526, K462E/K469E/R471E). Nature of the test: DiC8-PI. In kind it is cell-based. As to conditions: single-component fit. In short, it runs like this:
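CHO cells expressing WT Kv7.2 with Kv7.3 […]. Excised inside-out patches were held at 0 mV, 22°C, in 165 mM KCl, 5 mM HEPES, 10 mM EGTA, pH 7.2, with 0.1 µM ATPγS. The PI(4,5)P2 analog was applied in incremental concentrations by fast piezo microperfusion. Popen was taken over the last 20 s and corrected for channel number. n = 8–13 patches.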

The subject of test [5] is Kv7.2/Kv7.3(EEE) mutant channels. Description: Activation model fitted to the DiC8-PI. Format: cell-based. Put shortly:
(§1)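 A binding/gating scheme was fitted to mean inside-out patch Popen–concentration data for the water-soluble PI(4,5)P2 analog: Kv7.2/Kv7.3 from 20–49 patches, Kv7.2/Kv7.3(EEE) from 8–13 patches. The scheme has two pairs of independent high-affinity (K3, Kv7.3) and low-affinity (K2, Kv7.2) sites and three open states (E3, E2, E1). Occupancies follow mass action with microscopic reversibility. Popen is the sum of the open-state occupancies.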

The test system of another test is homomeric Kv7.3 channels. As to conditions: ref Li et al., 2005; cited from earlier work.
For test [6], the target named is heteromeric Kv7.2/7.3 channels (Homo sapiens, UniProt O43525+O43526). Nature of the test: DiC8-PI. In kind it is cell-based. Put shortly: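 CHO cells stably cotransfected with human Kv7.2 and Kv7.3. Patches at 22 ± 0.5°C were excised inside-out and held at 0 mV. Bath was 165 mM KCl, 5 mM HEPES, 10 mM EGTA, pH 7.2, with 0.1 µM ATPγS. The PI(4,5)P2 analog was given by piezo microperfusion, rising from 0.1 to 300 µM, 30 s–2 min per step. Popen was taken over the last 20 s, corrected for channel number, with control subtracted. 11–29 patches per concentration. Weighted two-component Hill fit, shared nH.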
Chain of heteromeric Kv7.2/7.3 channels (O43525 whole entry, the tested form may be a part): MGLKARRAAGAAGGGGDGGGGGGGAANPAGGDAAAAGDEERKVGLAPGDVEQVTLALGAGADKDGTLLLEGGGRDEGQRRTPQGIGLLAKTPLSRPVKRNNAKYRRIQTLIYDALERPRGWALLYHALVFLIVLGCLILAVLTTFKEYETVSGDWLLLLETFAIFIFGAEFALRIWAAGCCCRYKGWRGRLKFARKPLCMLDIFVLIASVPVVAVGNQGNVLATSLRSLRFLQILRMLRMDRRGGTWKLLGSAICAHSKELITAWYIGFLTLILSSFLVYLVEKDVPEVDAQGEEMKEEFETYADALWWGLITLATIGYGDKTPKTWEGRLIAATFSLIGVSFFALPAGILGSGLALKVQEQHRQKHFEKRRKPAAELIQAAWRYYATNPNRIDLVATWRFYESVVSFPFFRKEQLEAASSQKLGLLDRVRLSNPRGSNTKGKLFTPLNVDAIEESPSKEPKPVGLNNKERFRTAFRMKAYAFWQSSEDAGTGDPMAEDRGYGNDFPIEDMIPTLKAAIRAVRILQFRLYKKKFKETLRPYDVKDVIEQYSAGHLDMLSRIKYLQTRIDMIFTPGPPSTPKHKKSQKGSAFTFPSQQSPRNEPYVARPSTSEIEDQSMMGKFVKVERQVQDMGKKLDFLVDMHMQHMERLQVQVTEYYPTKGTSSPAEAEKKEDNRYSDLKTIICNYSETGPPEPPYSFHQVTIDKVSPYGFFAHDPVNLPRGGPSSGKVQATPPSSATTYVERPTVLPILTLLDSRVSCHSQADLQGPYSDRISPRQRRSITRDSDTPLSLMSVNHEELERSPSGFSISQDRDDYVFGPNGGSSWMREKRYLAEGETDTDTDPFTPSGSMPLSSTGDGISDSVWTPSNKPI
Chain of heteromeric Kv7.2/7.3 channels (O43526 whole entry, the tested form may be a part): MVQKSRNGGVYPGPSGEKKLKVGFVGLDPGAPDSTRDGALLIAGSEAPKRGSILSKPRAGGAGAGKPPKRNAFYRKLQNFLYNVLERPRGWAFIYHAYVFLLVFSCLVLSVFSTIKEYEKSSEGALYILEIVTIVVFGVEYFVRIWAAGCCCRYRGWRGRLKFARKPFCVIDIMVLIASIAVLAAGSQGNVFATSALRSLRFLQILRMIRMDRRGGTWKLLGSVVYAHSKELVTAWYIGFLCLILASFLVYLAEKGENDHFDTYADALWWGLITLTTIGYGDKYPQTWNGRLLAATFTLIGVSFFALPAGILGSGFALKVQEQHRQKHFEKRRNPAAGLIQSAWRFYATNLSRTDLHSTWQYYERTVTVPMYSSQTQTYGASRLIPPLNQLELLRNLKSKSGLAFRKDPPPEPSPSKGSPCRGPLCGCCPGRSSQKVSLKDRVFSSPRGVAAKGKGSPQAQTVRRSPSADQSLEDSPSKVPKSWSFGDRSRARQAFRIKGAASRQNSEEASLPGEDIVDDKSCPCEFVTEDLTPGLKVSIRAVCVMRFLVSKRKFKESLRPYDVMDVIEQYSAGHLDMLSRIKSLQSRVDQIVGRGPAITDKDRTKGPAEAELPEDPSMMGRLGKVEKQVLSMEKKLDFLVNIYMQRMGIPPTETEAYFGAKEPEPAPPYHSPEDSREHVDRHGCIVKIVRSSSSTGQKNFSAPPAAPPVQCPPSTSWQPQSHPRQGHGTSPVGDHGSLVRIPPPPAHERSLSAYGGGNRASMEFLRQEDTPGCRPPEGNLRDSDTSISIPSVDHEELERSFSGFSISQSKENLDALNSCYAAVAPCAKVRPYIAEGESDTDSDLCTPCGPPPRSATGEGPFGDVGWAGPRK

The target in test [7] is T1, homomeric Kv7.2 channels (Homo sapiens, UniProt O43526). Description: DiC8-PI. In kind it is cell-based. Particulars: single-component Hill fit. In short, it runs like this:
(§2)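 HM1-CHO cells (human M1 receptor) were transiently transfected with human Kv7.2 or Kv7.3 A315T, plus EGFP. Excised inside-out patches were held at 0 mV, 22°C, with 0.1 µM ATPγS in the pH 7.2 KCl bath. The PI(4,5)P2 analog was applied in incremental concentrations. Popen was corrected for channel number. Single-component Hill fit. n = 7–19 patches (Kv7.2) and 7–15 patches (Kv7.3T).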

The subject of test [8] is homomeric Kv7(EEE) channels. As to conditions: expressed as homomers; ref Hernandez et al., 2008; cited from earlier work.
For test [9], the target named is T1, homomeric Kv7.2 channels. Particulars: ref Li et al., 2005; cited from earlier work.
Test [10] concerns coexpressed Kv7.2 and Kv7.3 subunits. As to conditions: ref Li et al., 2005; cited from earlier work.
For a further test, the system named is Kv7.2/Kv7.3 channels. Nature of the test: Activation model fitted to the DiC8-PI. Format: cell-based, human. In short, it runs like this: as §1
Test [11] has as its target T2, homomeric Kv7.3^T (A315T) channels (Homo sapiens, UniProt O43525, A315T).
T2 sequence (O43525 1-872 A315T): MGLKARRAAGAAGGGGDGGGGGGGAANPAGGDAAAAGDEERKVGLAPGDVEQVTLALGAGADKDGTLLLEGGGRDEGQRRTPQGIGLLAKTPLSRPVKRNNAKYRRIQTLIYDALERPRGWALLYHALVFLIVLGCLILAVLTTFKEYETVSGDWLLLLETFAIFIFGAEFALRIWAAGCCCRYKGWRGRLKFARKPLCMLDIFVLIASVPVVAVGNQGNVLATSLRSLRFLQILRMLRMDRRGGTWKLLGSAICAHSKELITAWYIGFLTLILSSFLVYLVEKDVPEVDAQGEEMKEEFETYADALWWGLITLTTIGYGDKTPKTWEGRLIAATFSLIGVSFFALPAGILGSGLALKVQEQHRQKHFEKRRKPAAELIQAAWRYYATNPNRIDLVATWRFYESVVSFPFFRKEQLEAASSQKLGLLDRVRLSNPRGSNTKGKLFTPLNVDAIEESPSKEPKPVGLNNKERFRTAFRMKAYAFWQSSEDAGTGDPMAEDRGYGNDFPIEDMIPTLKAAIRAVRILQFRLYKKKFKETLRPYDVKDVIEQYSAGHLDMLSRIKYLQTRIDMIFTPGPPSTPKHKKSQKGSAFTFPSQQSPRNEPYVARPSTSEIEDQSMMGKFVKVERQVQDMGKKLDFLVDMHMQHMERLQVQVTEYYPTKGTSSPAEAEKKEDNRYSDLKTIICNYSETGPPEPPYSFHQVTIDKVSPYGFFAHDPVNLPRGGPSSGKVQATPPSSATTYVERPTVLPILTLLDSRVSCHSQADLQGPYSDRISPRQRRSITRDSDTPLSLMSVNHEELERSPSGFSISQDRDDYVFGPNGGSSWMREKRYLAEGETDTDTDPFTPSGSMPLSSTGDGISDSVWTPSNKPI
Nature of the test: DiC8-PI. Format: cell-based. As to conditions: single-component Hill fit. Put shortly: as §2

The mark [12] stands for this setting: patches with only a single active channel.

Results on 2 compounds are retold here after paper PMC3382723 (The Journal of General Physiology, 2012).

“And” between values parts separate entries of the source, which are not always exact repeats. Equal values may be shown once. Read-outs that look alike come from different tables or passages of the source.

T1 sequence (O43526 whole entry): as the sequence (O43526 whole entry, the tested form may be a part) above
Chain of heteromeric Kv7.2/Kv7.3(EEE) channels (O43525 whole entry K462E/K469E/R471E, the tested form may be a part): as the sequence (O43525 whole entry, the tested form may be a part) above, with K462E, K469E, R471E counted along it
Chain of heteromeric Kv7.2/Kv7.3(EEE) channels (O43526 whole entry, the tested form may be a part): as the sequence (O43526 whole entry, the tested form may be a part) above

Take `CC[N+](CC)(CC)CC` [TEA, tetraethylammonium]: the “Hill slope of TEA inhibition” value in [1] (ref Shapiro et al. [2000]) is recorded as 0.58; in test [1] (single binding site equation, ref Hadley et al., 2003) it was 0.98 ± 0.02; in [2], 0.97 ± 0.12.

Regarding `CCCCCCCC(=O)OC[C@H](COP(=O)(O)O[C@@H]1[C@H](O)[C@H](O)[C@@H](OP(=O)(O)O)[C@H](OP(=O)(O)O)[C@H]1O)OC(=O)CCCCCCC` [DiC8-PI(4,5)P2, dioctanoylphosphatidyl-4,5-bisphosphate], the “concentration-response curve compared with K2/3-CHO cells” value in [3] was “very similar biphasic”. Moreover, the “Hill coefficient nH” value in test [4] is on record as 1.1 ± 0.1; in [6] (setting [12]), 1.6 ± 0.36; on homomeric Kv7.2 channels [7], 0.76 ± 0.08; in [11] it was 0.95 ± 0.2. Moreover, the EC50 in test [4] (maximum Popen undetermined) is 265 ± 74 µM; in the test with homomeric Kv7.3 channels, 2.6 µM; on homomeric Kv7.2 channels [7] (0 mV), 76.2 µM and 76 µM; in test [10] it was 40 µM; in test [11] (0 mV), 3.6 ± 1 µM. The compound further yielded an E1 in test [5] (model 4 free fit) of 0.89 ± 0.43. In test [5] (model 4 free fit), this compound gave an E2 of 0.00. The E3 in [5] (model 4 free fit) is 0.04 ± 0.14. Also, the results for the “Po (max)” value (in test [5] (model 4 free fit); with Kv7.2/Kv7.3 channels (model 4)) were 0.47 and 0.82, respectively. Also, the “maximum open probability Po3 (both Kv7.3 sites occupied)” value in [5] (model 4 prediction, at 10 µM) was 0.027. Also, the Kd in test [5] (read-out: K3, model 4 free fit) amounted to 0.94 µM. Also, the results for the Hill slope in the test with homomeric Kv7.3 channels and at homomeric Kv7.2 channels [9] were 1.33 and 0.97, respectively. For the same compound, the “Popen(max1)” value is 0.2 ± 0.0073 and ~0.2 in [6] (component 1, single- and pauci-channel patches, 0 mV); 0.28 ± 0.045 in test [6] (setting [12]). Further, the “Popen(max2)” value in test [6] (component 2, single- and pauci-channel patches, 0 mV) is listed as 0.6 ± 0.0012; in test [6] (setting [12]) it was 0.61 ± 0.0074. Also, the Hill coefficient in test [6] (constrained the same for both components, single- and pauci-channel patches) was 1.4 ± 0.06 and ~1.4. Further, the “Popen at full opening” value in [6] (higher ligand concentrations, 0 mV) is listed as roughly 0.8. Also, the “partial channel opening, % of the maximum Popen” value in [6] (low concentrations, binding to Kv7.3 subunit) is roughly 25%. Besides, the “factor between apparent affinities of high- and low-affinity sites” value in test [6] (two-component curves) is on record as “about 60”. For the same compound, the “fold less sensitive than WT channels” value in test [8] is greater than 100 fold. Also, the “E1, gating equilibrium constant” value in the test on Kv7.2/Kv7.3 channels (model 4, all four sites occupied) turned out to be 4.42 ± 0.61. The “E2, gating equilibrium constant” value in the test on Kv7.2/Kv7.3 channels (model 4, two high- and one low-affinity site occupied) turned out to be 0.46 ± 0.39. Also, the “E3, gating equilibrium constant” value in the test on Kv7.2/Kv7.3 channels (model 4, two high-affinity sites occupied) is reported as 0.26 ± 0.07. In addition, in the test on Kv7.2/Kv7.3 channels (model 4 prediction), the “concentration at which Po3 peaks” value is recorded as “around 7 µM”. Besides, the “peak open probability Po3 (only Kv7.3 subunits bound)” value in the test with Kv7.2/Kv7.3 channels (model 4 prediction, around 7 µM) is 0.145.

The term EC50 denotes the concentration that produces a half-maximal response. In general, Hill slope refers to a measure of the steepness of the concentration-response curve. The Hill coefficient is a measure of the steepness of the concentration-response curve.
